Experimental data as given in ChEMBL document CHEMBL1132227, “Low-molecular-weight peptidic and cyclic antagonists of the receptor for the complement factor C5a” (J Med Chem, 1999).

Assays:
[1] = organism: Homo sapiens; experiment: (§1) Concentration of peptide resulting in 50% inhibition of C5a (100 nM) causing the release of MPO from polymorphonuclear leukocytes; format: functional, organism-based
Method in brief: (§2)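 Freshly isolated human PMNs primed with cytochalasin B (10 µg/mL, 10 min, 37 °C). Cells (4 × 10⁶/mL) preincubated 10 min at 37 °C with peptide in Hank's balanced salt solution with 0.1% gelatin. Challenged with C5a (100 nM) for 10 min. Myeloperoxidase read-out: pH 6.8 phosphate buffer, dimethoxybenzidine/H₂O₂, stopped at 20 min with sodium azide. A450 corrected for no-peptide controls.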

[2] = molecular target: T1, C5a anaphylatoxin chemotactic receptor 1 (Homo sapiens, UniProt P21730); experiment: (§3) Inhibition of binding of [125I]C5a to human polymorphonuclear leukocyte C5a receptor
T1 sequence (P21730 whole entry): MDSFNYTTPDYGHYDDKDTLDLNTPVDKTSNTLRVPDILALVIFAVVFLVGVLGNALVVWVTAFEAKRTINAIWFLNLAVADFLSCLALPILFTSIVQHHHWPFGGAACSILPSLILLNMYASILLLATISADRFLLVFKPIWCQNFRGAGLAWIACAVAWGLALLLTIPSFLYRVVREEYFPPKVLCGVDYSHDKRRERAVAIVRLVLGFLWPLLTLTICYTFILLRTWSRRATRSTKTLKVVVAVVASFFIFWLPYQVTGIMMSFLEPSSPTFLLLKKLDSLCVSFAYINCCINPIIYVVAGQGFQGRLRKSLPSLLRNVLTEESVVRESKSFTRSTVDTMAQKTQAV
Method in brief: (§4)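 Competition binding on fresh human PMNs (0.2 × 10⁶) with [¹²⁵I]C5a (~50 pM). Buffer: 50 mM HEPES, 1 mM CaCl₂, 5 mM MgCl₂, 0.5% BSA, 0.1% bacitracin, 100 μM PMSF. Incubated 60 min at 4 °C, then filtered, washed and γ-counted. Nonspecific binding defined with 1 mM peptide or 100 nM C5a.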

[3] = organism: Homo sapiens; experiment: as §1; format: functional, organism-based; method in brief: as §2; remark: listed apart in the source
[4] = molecular target: T1, C5a anaphylatoxin chemotactic receptor 1; experiment: as §3; method in brief: as §4; remark: listed apart in the source
[5] = molecular target: T1, C5a anaphylatoxin chemotactic receptor 1; experiment: (§5) Inhibition of binding of [125I]C5a to human polymorphonuclear leukocyte(PMN) C5a anaphylatoxin chemotactic receptor
Method in brief: (§6)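 Competition binding on freshly isolated whole human PMNs (0.2 × 10⁶/well) against ~50 pM [125I]C5a, with unlabeled peptide or recombinant human C5a as competitor. Buffer: 50 mM HEPES, 1 mM CaCl2, 5 mM MgCl2, 0.5% BSA, 0.1% bacitracin, 100 μM PMSF. Incubated 60 min at 4 °C, then filtered, washed once and gamma-counted. Nonspecific binding set with 1 mM peptide or 100 nM C5a.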

[6] = molecular target: T1, C5a anaphylatoxin chemotactic receptor 1; experiment: as §5; method in brief: as §6; remark: listed apart in the source

Compound | IC50 [1] | IC50 [2] | IC50 [3] | IC50 [4] | IC50 [5] | IC50 [6]
CC(C)[C@H](NC(=O)[C@H](CO)NC(=O)[C@H](Cc1c[nH]cn1)NC(=O)[C@H](CCCCN)NC(=O)[C@H](Cc1ccc(O)cc1)NC(=O)[C@@H](N)CCCCN)C(=O)N[C@H](C(=O)N[C@@H](CCCCN)C(=O)N[C@@H](CCCCN)C(=O)NCCCCC(=O)N[C@@H](Cc1ccccc1)C(=O)N[C@@H](CCCCN)C(=O)N1CCC[C@H]1C(=O)N[C@H](CC1CCCCC1)C(=O)N[C@@H](Cc1c[nH]c2ccccc12)C(=O)N[C@H](CCCN=C(N)N)C(=O)O)C(C)C | 0.245 µM | 1.2 µM | 0.2 µM | 1.23 µM |  | 
CN1C(=O)[C@@H](CCCN=C(N)N)NC(=O)[C@H](Cc2c[nH]c3ccccc23)NC(=O)[C@@H](CC2CCCCC2)NC(=O)[C@@H]2CCCN2C(=O)[C@H](Cc2c[nH]c3ccccc23)NC(=O)[C@@H]1Cc1ccccc1 | 1.51 µM | 3 µM | 2.1 µM | 2.95 µM |  | 
C[C@H](N)C(=O)N[C@@H](CCCCN)C(=O)N1CCCC1C(=O)N[C@H](CC1CCCCC1)C(=O)N[C@@H](Cc1c[nH]c2ccccc12)C(=O)N[C@H](CCCN=C(N)N)C(=O)O (single isomer, unassigned) |  | > 1000 µM |  | > 1000 µM |  | 
CC(C)[C@H](NC(=O)[C@H](CO)NC(=O)[C@H](Cc1c[nH]cn1)NC(=O)[C@H](CCCCN)NC(=O)[C@H](Cc1ccc(O)cc1)NC(=O)[C@@H](N)CCCCN)C(=O)N[C@H](C(=O)N[C@@H](CCCCN)C(=O)N[C@@H](CCCCN)C(=O)NCCCCC(=O)NCC(=O)NCC(=O)NCC(=O)NCC(=O)N[C@@H](Cc1ccccc1)C(=O)N[C@@H](CCCCN)C(=O)N1CCC[C@H]1C(=O)N[C@H](CC1CCCCC1)C(=O)N[C@@H](Cc1c[nH]c2ccccc12)C(=O)N[C@H](CCCNC(=N)N)C(=O)O)C(C)C | 0.0724 µM | 0.2 µM | 0.07 µM | > 0.174 µM |  | 
N=C(N)NCCC[C@H]1NC(=O)[C@H](Cc2c[nH]c3ccccc23)NC(=O)[C@@H](CC2CCCCC2)NC(=O)[C@@H]2CCCN2C(=O)[C@H](Cc2c[nH]c3ccccc23)NC(=O)[C@H](Cc2ccccc2)NC1=O |  |  |  | > 42.7 µM |  | 
CC(=O)N[C@@H](Cc1ccccc1)C(=O)N[C@@H](CCCCN)C(=O)N1CCCC1C(=O)N[C@H](CC1CCCCC1)C(=O)N[C@@H](CC1c2ccccc2-c2ccccc21)C(=O)N[C@H](CCCN=C(N)N)C(=O)O (single isomer, unassigned; 16a) |  | 51 µM |  | > 51.3 µM |  | 
C[C@H](NC(=O)[C@@H](N)Cc1ccccc1)C(=O)N1CCCC1C(=O)N[C@H](CC1CCCCC1)C(=O)N[C@@H](Cc1c[nH]c2ccccc12)C(=O)N[C@H](CCCN=C(N)N)C(=O)O (single isomer, unassigned) | 3.63 µM | 9 µM | 3.7 µM | 9.12 µM |  | 
NC(N)=NCCC[C@@H](NC(=O)[C@H](Cc1c[nH]c2ccccc12)NC(=O)[C@@H](CC1CCCCC1)NC(=O)C1CCCN1C(=O)[C@H](Cc1c[nH]c2ccccc12)NC(=O)[C@@H](N)Cc1ccccc1)C(=O)O (single isomer, unassigned) | 0.316 µM |  | 0.3 µM |  | 5.9 µM | 5.89 µM
CC(=O)N[C@@H](Cc1ccccc1)C(=O)N[C@@H](CCCCN)C(=O)N1CCCC1C(=O)N[C@H](CC1CCCCC1)C(=O)N[C@@H](Cc1c[nH]c2ccccc12)C(=O)N[C@H](CCCN=C(N)N)C(=O)O (single isomer, unassigned) |  | 4.8 µM |  | 4.79 µM |  | 
CN[C@@H](Cc1ccccc1)C(=O)N[C@@H](CCCCN)C(=O)N1CCCC1C(=O)N[C@H](CC1CCCCC1)C(=O)N[C@@H](Cc1c[nH]c2ccccc12)C(=O)N[C@H](CCCN=C(N)N)C(=O)O (single isomer, unassigned) | 0.107 µM |  | 0.1 µM |  |  | 
NCCCC[C@H](NC(=O)[C@H](Cc1ccccc1)NC(=O)[C@@H](N)CCCCN)C(=O)N1CCCC1C(=O)N[C@H](CC1CCCCC1)C(=O)N[C@@H](Cc1c[nH]c2ccccc12)C(=O)N[C@H](CCCN=C(N)N)C(=O)O (single isomer, unassigned) | 0.269 µM | 2.6 µM | 0.3 µM | 2.63 µM |  | 
NCCCC[C@H](NC(=O)[C@@H](N)Cc1ccccc1)C(=O)N1CCCC1C(=O)N[C@H](CC1CCCCC1)C(=O)N[C@@H](Cc1c[nH]c2ccccc12)C(=O)N[C@H](CCCN=C(N)N)C(=O)O (single isomer, unassigned) | 6.76 µM | 2 µM | 6.8 µM | 1.95 µM |  | 
NCCCC[C@H](NC(=O)[C@@H](N)Cc1ccccc1)C(=O)N[C@@H](Cc1ccccc1)C(=O)N[C@@H](CCCCN)C(=O)N1CCC[C@H]1C(=O)N[C@H](CC1CCCCC1)C(=O)N[C@@H](Cc1c[nH]c2ccccc12)C(=O)N[C@H](CCCN=C(N)N)C(=O)O | 0.501 µM | 4.6 µM | 0.5 µM | 4.57 µM |  | 
CC(=O)N[C@@H](Cc1ccccc1)C(=O)N[C@@H](CCCCN)C(=O)N1CCCC1C(=O)N[C@H](CC1CCCCC1)C(=O)N[C@@H](CC1c2ccccc2-c2ccccc21)C(=O)N[C@H](CCCN=C(N)N)C(=O)O (single isomer, unassigned; 16b) |  | 116 µM |  | > 115 µM |  | 
CCCC[C@H](NC(=O)[C@H](Cc1ccccc1)NC(C)=O)C(=O)N1CCCC1C(=O)N[C@H](CC1CCCCC1)C(=O)N[C@@H](Cc1c[nH]c2ccccc12)C(=O)N[C@H](CCCN=C(N)N)C(=O)O (single isomer, unassigned) | 1.41 µM | 3.6 µM | 1.4 µM | 3.55 µM |  | 
CN[C@@H](Cc1ccccc1)C(=O)N[C@@H](CCCCN)C(=O)N1CCCC1C(=O)N[C@H](CC1CCCCC1)C(=O)N[C@@H](Cc1c[nH]c2ccccc12)C(=O)N[C@@H](CCCN=C(N)N)C(=O)O (single isomer, unassigned) | 1.95 µM |  | 2 µM |  |  | 
CC(=O)N[C@@H](Cc1ccccc1)C(=O)N[C@@H](CCCN)C(=O)N1CCCC1C(=O)N[C@H](CC1CCCCC1)C(=O)N[C@@H](Cc1c[nH]c2ccccc12)C(=O)N[C@H](CCCN=C(N)N)C(=O)O (single isomer, unassigned) | 0.191 µM | 0.8 µM | 0.2 µM | 0.794 µM |  | 
